For series [1], the system named is Coxsackievirus A24. Description: Inhibition of Coxsackievirus A24 RNA polymerase 3D-POL assessed as reduction in VPgpolyU level at 25 uM after 60 mins by SDS-PAGE analysis. The essentials:
(§1)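 Purified CVA24 3Dpol (1–2 µg) incubated at 30°C with 1 µg synthetic VPg, 0.5 µg polyA template, 10 µM UTP plus α-32P-UTP, and 0.5 mM Mn(II) acetate in 50 mM HEPES pH 7.5, 8% glycerol. Compounds were diluted from DMSO stocks in that buffer first. Reactions were stopped on ice, run on 16% urea Tris-Tricine SDS-PAGE, and VPgpU and VPgpolyU were phosphorimaged relative to DMSO or buffer controls.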

Series [2] is described as follows: Lipophilicity, log P of the compound. The settings on record: octanol/water. Format: physicochemical.
In series [3] the test system is Coxsackievirus A24. The series can be described thus: Inhibition of Coxsackievirus A24 RNA polymerase 3D-POL assessed as reduction in uridylylated VPg level at 25 uM after 60 mins by SDS-PAGE analysis. The essentials:
as §1

In series [4] the test system is Dengue virus. The series can be described thus: Inhibition of Dengue virus RNA polymerase NS5 assessed as reduction in polyU formation at 20 uM by SDS-PAGE analysis.
Series [5] has as its system Coxsackievirus A24. Description: Inhibition of Coxsackievirus A24 RNA polymerase 3D-POL assessed as reduction in VPgpolyU level at 10 uM by SDS-PAGE analysis. The essentials: as §1
Series [6] relates to Dengue virus. Description: Inhibition of Dengue virus RNA polymerase NS5 assessed as reduction in polyU formation at 10 uM by SDS-PAGE analysis.
Series [7] deals with Coxsackievirus A24. The series can be described thus: Inhibition of Coxsackievirus A24 RNA polymerase 3D-POL assessed as reduction in uridylylated VPg level at 10 uM by SDS-PAGE analysis. The essentials: as §1
The test system of series [8] is Coxsackievirus A24. The series can be described thus: Inhibition of Coxsackievirus A24 RNA polymerase 3D-POL assessed as reduction in VPgpolyU level at 20 uM by SDS-PAGE analysis. The essentials:
as §1

Series [9] deals with Coxsackievirus A24. The series can be described thus: Inhibition of Coxsackievirus A24 RNA polymerase 3D-POL assessed as reduction in uridylylated VPg level at 20 uM by SDS-PAGE analysis. The essentials: as §1

SMILES strings stand for the structures. The source made the active and inactive calls. No cut-off for these calls is given here.

What is called logP is a log measure of how a compound divides between an organic and an aqueous phase. For the compound `c1ccc2c(c1)c1ccccc1c1nn3nnnc3nc21`, the inhibition result in the series on Coxsackievirus A24 [1] and in the series on Coxsackievirus A24 [3] was “inactive” throughout. In series [2], the logP is 3.16.
`C/C(=N/Nc1nnc(-c2ccccc2)c(-c2ccccc2)n1)c1ccco1`: the inhibition result in the series with Coxsackievirus A24 [1] and in the series on Coxsackievirus A24 [3] was “inactive” each time. This compound also gave a logP in series [2] of 4.36.
On to `Cc1c(S(=O)(=O)N2CCN(C3c4ccccc4-c4ccccc43)CC2)cnn1-c1ccccc1`, for which the inhibition result with Coxsackievirus A24 [1] and in the series with Coxsackievirus A24 [3] was “inactive” each time. In series [2], the logP came to 4.13.
As for `O=C(Nc1ccc(OC(F)(F)F)cc1)N1CCN(c2ncccn2)CC1`, the inhibition result with Coxsackievirus A24 [1] and in the series with Coxsackievirus A24 [3] was “inactive” each time. The log partition coefficient (logP) in [2] stood at 2.96.
In the case of `Cn1c(=O)oc2cc(S(=O)(=O)Nc3ccccc3NC(=O)c3ccc(C(C)(C)C)cc3)ccc21`, the inhibition entry in the series on Dengue virus [4] is “inactive”. Further, the logP in series [2] is 4.54.
Turning to `O=C(Nc1ccc2oc3ncccc3c(=O)c2c1)c1ccc([N+](=O)[O-])cc1`, the inhibition result in the series on Coxsackievirus A24 [1] and in the series on Coxsackievirus A24 [3] was “inactive” in each case. The same compound returned a logP in series [2] of 3.5.
As for `O=C1/C(=C/c2ccc3c(c2)OCO3)CCC/C1=C\c1ccc2c(c1)OCO2`, the inhibition entry with Coxsackievirus A24 [1] and in the series with Coxsackievirus A24 [3] was “inactive” each time. This compound had a logP in [2] of 4.75.
Take `O=C(Nc1ccccc1)Nc1ccc(Oc2cccc(C(F)(F)F)c2)nc1`: the inhibition entry with Coxsackievirus A24 [1] and with Coxsackievirus A24 [3] was “inactive” each time. In addition, the log partition coefficient (logP) in series [2] was found to be 5.04.
As for `O=C(NCc1nc2ccccc2s1)c1cc(F)cc2c1OCOC2`, the inhibition entry in the series on Coxsackievirus A24 [1] and in the series on Coxsackievirus A24 [3] was “inactive” throughout. Moreover, the logP in [2] amounted to 3.12.
For the compound `O=S(=O)(NC1CCCc2ccccc21)c1cccc2nonc12` (configuration not stated), the inhibition entry in the series with Coxsackievirus A24 [1] and in the series on Coxsackievirus A24 [3] was “inactive” throughout. Also, the logP in series [2] is 3.28.
For the compound `COC(=O)Nc1nc2cc(-c3nnc(O)c4ccccc34)ccc2[nH]1`, the inhibition result in the series on Coxsackievirus A24 [1] and with Coxsackievirus A24 [3] was “inactive” throughout. The compound also returned a logP in series [2] of 2.53.
Consider `O=C1c2ccccc2S(=O)(=O)N1C[C@@H]1CC(c2ccccc2Cl)=NO1`, for which the inhibition entry in the series with Coxsackievirus A24 [1] and with Coxsackievirus A24 [3] was “inactive” each time. The same compound registered a logP in series [2] of 2.71.
Regarding `COc1ccc(-c2nc3cc4c(cc3o2)Oc2ccccc2N4)cc1`, the inhibition entry in the series with Coxsackievirus A24 [1] and with Coxsackievirus A24 [3] was “inactive” each time. Besides, in series [2], the logP was 5.09.
For the compound `O=S(=O)(NCc1cc(F)cc2c1OCOC2)c1cccc2nonc12`, the inhibition result in the series with Coxsackievirus A24 [1] and in the series with Coxsackievirus A24 [3] was “inactive” each time. The logP in series [2] came to 2.2.
In turn, `Cn1c(=O)oc2cc(S(=O)(=O)Nc3ccccc3Oc3ccccc3Cl)ccc21` registered a lipophilicity (logP) in [2] of 4.32.
In the case of `COC(=O)c1cc(=O)c2cc(NC(=O)c3ccc(OC(F)(F)F)cc3)ccc2[nH]1`, the inhibition result in the series with Coxsackievirus A24 [1] and in the series with Coxsackievirus A24 [3] was “inactive” each time. The compound also displayed a logP in series [2] of 2.78.
In the case of `O=c1[nH]c2ccc(S(=O)(=O)Nc3cccc(F)c3)cc2o1`, the inhibition entry in the series on Coxsackievirus A24 [5] and with Coxsackievirus A24 [7] was “Active” in each case. The inhibition result in the series with Dengue virus [6] was “inactive”. Further, the logP in [2] was found to be 2.06.
As to `Cc1noc(C)c1-c1nc(CN2C(=O)c3ccccc3S2(=O)=O)no1`, the inhibition entry in the series with Coxsackievirus A24 [1] and in the series with Coxsackievirus A24 [3] was “inactive” each time. Further, the log partition coefficient (logP) in series [2] was found to be 0.51.
For the compound `Cn1c(=O)oc2cc(S(=O)(=O)Nc3ccccc3Sc3ccccc3)ccc21`, the logP in series [2] was 3.91.
`Cn1c(=O)oc2cc(S(=O)(=O)Nc3cccc4cccnc34)ccc21` showed a log partition coefficient (logP) in series [2] of 1.94.
For the compound `CC(C)COc1ccc(NS(=O)(=O)c2ccc3c(c2)oc(=O)n3C)cc1Cl`, in series [2], the logP was determined as 3.77.
Take `O=S(=O)(NNc1cnc2ccccc2n1)c1ccccc1C(F)(F)F`: the inhibition entry in the series on Coxsackievirus A24 [1] and in the series on Coxsackievirus A24 [3] was “inactive” in each case. In series [2], this compound had a lipophilicity (logP) of 3.23.
In the case of `N#Cc1ccc(N2CCN(S(=O)(=O)c3cccc4nonc34)CC2)cc1`, the inhibition result in the series on Coxsackievirus A24 [1] and with Coxsackievirus A24 [3] was “inactive” throughout. This compound also gave a log partition coefficient (logP) in series [2] of 2.51.
Compound `Cn1c(=O)oc2cc(S(=O)(=O)N(CCC(N)=O)c3ccccc3)ccc21` gave a log partition coefficient (logP) in [2] of 1.23.
Take `Cc1nc(-c2cnccn2)sc1C(=O)N1CCN(C2c3ccccc3-c3ccccc32)CC1`: the inhibition entry in the series on Coxsackievirus A24 [1] and in the series with Coxsackievirus A24 [3] was “inactive” each time. For the same compound, the logP in [2] came to 3.86.
Consider `c1ccc2c(c1)Nc1nc3ccccc3nc1O2`, for which the inhibition entry in the series with Coxsackievirus A24 [1] and in the series on Coxsackievirus A24 [3] was “inactive” each time. Also, the logP in series [2] came to 3.46.
Take `CC1=C(C(=O)N[n+]2cnc3cccc(F)c3c2N)Sc2ccccc2N1`: the inhibition entry with Coxsackievirus A24 [1] and in the series with Coxsackievirus A24 [3] was “inactive” each time. The logP in series [2] is -0.39.
In series [2], `CCOc1ccc(Oc2ccc(NS(=O)(=O)c3ccc4c(c3)oc(=O)n4C)cc2)cc1` yielded a logP of 4.17.
On to `O=C(CSc1nc2ccccc2o1)N1c2ccccc2Sc2ccccc21`, for which the inhibition result in the series with Coxsackievirus A24 [1] and in the series on Coxsackievirus A24 [3] was “inactive” throughout. Besides, the log partition coefficient (logP) in series [2] worked out at 6.09.
As to `O=C(NNc1cc(C(F)(F)F)nc2ccccc12)Nc1cccc(Cl)c1`, the inhibition result in the series on Coxsackievirus A24 [1] and with Coxsackievirus A24 [3] was “inactive” in each case. The compound further yielded a lipophilicity (logP) in [2] of 5.14.
On to `CCN(c1ccccc1)S(=O)(=O)c1ccc2[nH]c(=O)oc2c1`, for which the inhibition entry in the series on Coxsackievirus A24 [8] and in the series on Coxsackievirus A24 [9] was “Active” each time. For the same compound, the inhibition entry with Dengue virus [4] was “inactive”. This compound returned a logP in series [2] of 3.
For the compound `O=S(=O)(c1ccccc1)N1CCN(C2c3ccccc3-c3ccccc32)CC1`, the inhibition result in the series with Coxsackievirus A24 [1] and with Coxsackievirus A24 [3] was “inactive” throughout. In addition, the lipophilicity (logP) in [2] was 4.26.
`O=C1c2ccccc2S(=O)(=O)N1CCS(=O)(=O)c1ccc(Cl)cc1Cl`: the inhibition result with Coxsackievirus A24 [1] and in the series on Coxsackievirus A24 [3] was “inactive” each time. The compound also came in with a lipophilicity (logP) in series [2] of 2.69.
In the case of `N#Cc1ccc(S(=O)(=O)N2CCNC(=O)[C@H]2CC(=O)Nc2cc(Cl)ccc2Cl)cc1`, the inhibition entry with Coxsackievirus A24 [1] and with Coxsackievirus A24 [3] was “inactive” in each case. Besides, the logP in series [2] worked out at 3.54.
In the case of `C[C@@H](CS(=O)(=O)Nc1ccc2c(c1)oc(=O)n2C)c1ccccc1`, the logP in series [2] is 3.06.

The values above are taken from ChEMBL document CHEMBL3745661, “Allosteric inhibitors of Coxsackie virus A24 RNA polymerase” (Bioorg Med Chem, 2016).
